Measurements published in ChEMBL document CHEMBL1129669, “Discovery of 1,5-benzodiazepines with peripheral cholecystokinin (CCK-A) receptor agonist activity. 1. Optimization of the agonist "trigger"” (J Med Chem, 1996).
The source made the active and inactive calls. The calls are words filed in the database; no cut-off is given here.

How the values were obtained:
[1] = organism: Cavia porcellus; test: (§1) Percent contraction of the guinea pig gall bladder uM; type: functional; set-up: concentration or dose not given beside the values
Summary of the method: (§2)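 Isolated guinea pig gallbladder incubated with ligand at 37 °C, 30 µM for 30 min or 1 µM for 60 min. Contraction expressed as percent of the contraction induced by 1 µM CCK-8.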

[2] = organism: Rattus norvegicus; test: Anorectic potency in rats conditioned to a palatable liquid diet and fasted for 2 hours; type: functional
[3] = system: Rattus norvegicus; test: Maximal response of the rat to anorectic potency 30 min after intraperitoneal administration (1 uM/Kg); type: functional
[4] = organism: Cavia porcellus; test: Percentage reversal of isolated guinea pig gall bladder contraction by the compound; type: functional
Summary of the method: (§3)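 Isolated guinea pig gallbladder contraction induced by test ligand (30 µM screen), then reversed with MK-329 at 1 µM to confirm a CCK-A receptor-mediated response.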

[5] = organism: Cavia porcellus; test: as §1; type: functional; summary of the method: as §2
[6] = organism: Cavia porcellus; test: Guinea pig gall bladder contraction by the compound at concentration 1 uM in the presence of MK329; type: functional
[7] = molecular target: T1, Gastrin/cholecystokinin type B receptor (Homo sapiens, UniProt P32239); test: Concentration required to displace [125I]Bolton-Hunter CCK-8 from human Cholecystokinin type B receptor expressed in CHO-K1 cells; type: cell-based
T1 sequence (P32239 whole entry): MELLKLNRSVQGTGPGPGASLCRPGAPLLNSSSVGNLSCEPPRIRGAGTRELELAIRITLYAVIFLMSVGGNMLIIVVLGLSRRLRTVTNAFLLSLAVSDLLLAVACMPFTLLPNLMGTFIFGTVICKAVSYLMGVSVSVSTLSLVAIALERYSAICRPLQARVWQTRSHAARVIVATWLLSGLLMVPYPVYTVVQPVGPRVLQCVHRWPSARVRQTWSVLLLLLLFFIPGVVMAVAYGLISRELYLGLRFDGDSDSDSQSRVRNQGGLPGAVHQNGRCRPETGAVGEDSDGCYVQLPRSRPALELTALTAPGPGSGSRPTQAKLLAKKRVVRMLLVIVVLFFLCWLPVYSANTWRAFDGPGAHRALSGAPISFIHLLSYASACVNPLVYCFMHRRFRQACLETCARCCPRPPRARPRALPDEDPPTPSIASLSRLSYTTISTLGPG

[8] = organism: Cavia porcellus; test: Guinea pig gall bladder contraction by the compound at concentration 1 uM in the absence of MK329; type: functional; summary of the method: as §2
[9] = organism: Cavia porcellus; test: Guinea pig gall bladder contraction by the compound at concentration 30 uM in the presence of MK329; type: functional; summary of the method: as §3
[10] = organism: Cavia porcellus; test: Guinea pig gall bladder contraction by the compound at concentration 30 uM in the absence of MK329; type: functional; summary of the method: as §2
[11] = molecular target: T2, Cholecystokinin receptor type A (Homo sapiens, UniProt P32238); test: Concentration required to displace [125I]Bolton-Hunter CCK-8 from human Cholecystokinin type A receptor stably expressed in CHO-K1 cells; type: cell-based
T2 sequence (P32238 whole entry): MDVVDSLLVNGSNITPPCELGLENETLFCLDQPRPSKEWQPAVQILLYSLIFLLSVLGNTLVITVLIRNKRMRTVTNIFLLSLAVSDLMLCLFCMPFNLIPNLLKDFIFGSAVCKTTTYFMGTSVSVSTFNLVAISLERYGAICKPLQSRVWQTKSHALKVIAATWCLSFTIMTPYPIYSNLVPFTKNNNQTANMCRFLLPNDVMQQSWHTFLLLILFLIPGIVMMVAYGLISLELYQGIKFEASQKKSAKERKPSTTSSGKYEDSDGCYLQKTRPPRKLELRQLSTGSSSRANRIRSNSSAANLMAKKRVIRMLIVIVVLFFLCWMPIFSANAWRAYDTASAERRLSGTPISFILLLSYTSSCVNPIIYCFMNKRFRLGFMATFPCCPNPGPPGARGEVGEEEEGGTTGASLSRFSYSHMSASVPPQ

[12] = organism: Cavia porcellus; test: Antagonist affinity (pKB) against contraction of guinea pig gall bladder measured at a dose 30 uM; type: functional
[13] = organism: Cavia porcellus; test: Percent contraction of the guinea pig gall bladder uM; Inactive; type: functional; summary of the method: as §2
[14] = system: Rattus norvegicus; test: Maximal response of the rat to anorectic potency 30 min after intraperitoneal administration (0.5 uM/Kg); type: functional

In the case of `CC(C)N(C(=O)CN1C(=O)C(NC(=O)Nc2ccccc2)C(=O)N(c2ccccc2)c2ccccc21)C(C)C` (configuration not stated), the Activity [1] is reported as 21%.

Work on `O=C(Nc1ccccc1)NC1C(=O)N(CC(=O)N(c2ccccc2)C2CCCCC2)c2ccccc2N(c2ccccc2)C1=O` (configuration not stated) yielded an Activity [1] of 26%.

With `CCCN(C(=O)CN1C(=O)C(NC(=O)Nc2ccccc2)C(=O)N(c2ccccc2)c2ccccc21)c1ccccc1` (configuration not stated) the Activity [1] was 50%.

`CCOC(=O)CN(C(=O)CN1C(=O)C(NC(=O)Nc2ccccc2)C(=O)N(c2ccccc2)c2ccccc21)c1ccccc1` (configuration not stated) gave an Activity [1] of 16%.

`CC(C)N(C(=O)CN1C(=O)C(NC(=O)Nc2ccccc2)C(=O)N(c2ccccc2)c2ccccc21)c1ccc(N2CCOCC2)cc1` (configuration not stated) gave an ED50 [2] of 0.2 µmol/kg, a Max response [3] of 26% and a Reversal [4] of 123%. The Activity [5] was 74%, the GPGB tension [6] was 0.43 g and the IC50 [7] was 0.158 µM. For the same compound, the GPGB tension [8] was 1.88 g.

In the case of `CC(C)N(C(=O)CN1C(=O)C(NC(=O)Nc2ccccc2)C(=O)N(c2ccccc2)c2ccccc21)c1ccccc1` (configuration not stated), the ED50 [2] is reported as 0.95 µmol/kg, the GPGB tension [9] is reported as 0.43 g and the Max response [3] is reported as 48%. For the same compound, the GPGB tension [10] was 2.53 g, the Activity [1] was 86% and the Reversal [4] was 117%.

`O=C(Nc1ccccc1)NC1C(=O)N(CC(=O)N(c2ccccc2)c2ccccc2)c2ccccc2N(c2ccccc2)C1=O` (configuration not stated) gave an Activity [1] of 43%.

Compound `CCCCN(C(=O)CN1C(=O)C(NC(=O)Nc2ccccc2)C(=O)N(c2ccccc2)c2ccccc21)c1ccccc1` (configuration not stated) has an Activity [1] of 27%.

Work on `CC(C)N(C(=O)CN1C(=O)C(NC(=O)Nc2ccccc2)C(=O)N(c2ccccc2)c2ccccc21)c1ccc(O)cc1` (configuration not stated) yielded an ED50 [2] of 0.05 µmol/kg, a GPGB tension [9] of 0 g and a Max response [3] of 74%. The GPGB tension [10] was 2.25 g, the Activity [1] was 81% and the Reversal [4] was 100%. The IC50 [7] was 0.0158 µM and the IC50 [11] was 0.0398 µM.

With `NCCN(C(=O)CN1C(=O)C(NC(=O)Nc2ccccc2)C(=O)N(c2ccccc2)c2ccccc21)c1ccccc1` (configuration not stated) the Activity [1] was 7% and the pKB [12] was 5.88.

In the case of `COc1ccc(N(C(=O)CN2C(=O)C(NC(=O)Nc3ccccc3)C(=O)N(c3ccccc3)c3ccccc32)C(C)C)cc1` (configuration not stated), the ED50 [2] is reported as 0.07 µmol/kg, the GPGB tension [9] is reported as 0.2 g and the Max response [3] is reported as 62%. For the same compound, the GPGB tension [10] was 2.88 g, the Activity [1] was 93% and the Reversal [4] was 107%. For the same compound, the Activity [5] was 82%, the IC50 [7] was 0.0501 µM and the IC50 [11] was 0.0794 µM.

Compound `CCN(C(=O)CN1C(=O)C(NC(=O)Nc2ccccc2)C(=O)N(c2ccccc2)c2ccccc21)c1ccccc1` (configuration not stated) has an Activity [1] of 66%.

`O=C(CN1C(=O)C(NC(=O)Nc2ccccc2)C(=O)N(c2ccccc2)c2ccccc21)Nc1ccccc1` (configuration not stated) was tested, and the Activity [13] was “inactive” and the pKB [12] was 6.33.

In the case of `CN(C(=O)CN1C(=O)C(NC(=O)Nc2ccccc2)C(=O)N(c2ccccc2)c2ccccc21)c1ccccc1` (configuration not stated), the Activity [13] is reported as “inactive” and the pKB [12] is reported as 6.27.

For `CC(C)N(C(=O)CN1C(=O)C(NC(=O)Nc2ccccc2)C(=O)N(c2ccccc2)c2ccccc21)c1ccc(C(=O)O)cc1` (configuration not stated), the Activity [1] was 10%, the IC50 [7] was 0.0398 µM and the pKB [12] was 6.14. It also gave an IC50 [11] of 2.51 µM.

`CC(C)N(Cc1ccccc1)C(=O)CN1C(=O)C(NC(=O)Nc2ccccc2)C(=O)N(c2ccccc2)c2ccccc21` (configuration not stated) gave an Activity [1] of 34%.

`O=C(O)CN(C(=O)CN1C(=O)C(NC(=O)Nc2ccccc2)C(=O)N(c2ccccc2)c2ccccc21)c1ccccc1` (configuration not stated) was tested, and the Activity [13] was “inactive” and the pKB [12] was 6.33.

With `O=C(Nc1ccccc1)NC1C(=O)N(CC(=O)N(CCNC(=O)OCc2ccccc2)c2ccccc2)c2ccccc2N(c2ccccc2)C1=O` (configuration not stated) the Activity [13] was “inactive”.

Work on `CC(C)N(C(=O)CN1C(=O)C(NC(=O)Nc2ccccc2)C(=O)N(c2ccccc2)c2ccccc21)c1ccc(F)cc1` (configuration not stated) yielded an ED50 [2] of 0.2 µmol/kg, a Max response [3] of 56% and a Reversal [4] of 116%. For the same compound, the Activity [5] was 53%, the GPGB tension [6] was 0.34 g and the IC50 [7] was 0.0316 µM. The IC50 [11] was 0.1 µM and the GPGB tension [8] was 2.14 g.

`CCN(CC)C(=O)CN1C(=O)C(NC(=O)Nc2ccccc2)C(=O)N(c2ccccc2)c2ccccc21` (configuration not stated) gave an Activity [1] of 38%.

For `CSCC[C@H](NC(=O)[C@H](Cc1ccc(OS(=O)(=O)O)cc1)NC(=O)[C@@H](N)CC(=O)O)C(=O)NCC(=O)N[C@@H](Cc1c[nH]c2ccccc12)C(=O)N[C@@H](CCSC)C(=O)N[C@@H](CC(=O)O)C(=O)N[C@@H](Cc1ccccc1)C(N)=O` [SINCALIDE], the ED50 [2] was 0.03 µmol/kg and the Max response [14] was 96%.

`N#CCCN(C(=O)CN1C(=O)C(NC(=O)Nc2ccccc2)C(=O)N(c2ccccc2)c2ccccc21)c1ccccc1` (configuration not stated) showed an Activity [1] of 32%.

`CC(C)N(C(=O)CN1C(=O)C(NC(=O)Nc2ccccc2)C(=O)N(c2ccccc2)c2ccccc21)c1ccc(N(C)C)cc1.O=C(O)C(F)(F)F` (configuration not stated) gave an ED50 [2] of 0.09 µmol/kg, a Max response [3] of 54% and an Activity [1] of 75%. It also gave a Reversal [4] of 100%, an Activity [5] of 46% and a GPGB tension [6] of 0.01 g. The IC50 [7] was 0.251 µM, the IC50 [11] was 0.0631 µM and the GPGB tension [8] was 2.55 g.
